Measured values reported in ChEMBL document CHEMBL4513216, “Probing the Open Global Health Chemical Diversity Library for Multistage-Active Starting Points for Next-Generation Antimalarials” (ACS Infect Dis, 2020).

Experiment: Toxicity liver stage against HepG2, at 10uM
Assay type: cell-based
Parameters: test concentration 10 uM, cell line HepG2-A16-CD81EGFP
Settings: human, HepG2-A16-CD81EGFP cells; read-out: INHIBITION
In short: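 Uninfected HepG2-A16-CD81EGFP cells, 3 × 10^3 per well, 1536-well, plated on prespotted compound at 10 μM final, parasite-free screening media added to match infected plates; puromycin 10 μM positive, DMSO 0.5% negative; run in parallel with 48 h PbLuc assay at 37 °C, 5% CO2; viability by CellTiter-Glo luminescence, normalized to controls.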

COc1ccc(S(=O)(=O)N2CCOC(Cn3ccnc3)C2)cc1 (centres undefined)
cytotoxicity at 10 µM: 7.25%

CC(C)[C@H](NC(=O)NC1CCS(=O)(=O)C1)C(=O)NCc1ccc(Cl)cc1 (some centres undefined)
cytotoxicity at 10 µM: 3.09%

CCOC(=O)c1sc(NC(=O)c2cc(=O)c(OC)c[nH]2)nc1C
cytotoxicity at 10 µM: -57.1%

COC1CCN(c2ccc(NC(=O)Cn3cccn3)cc2)CC1
cytotoxicity at 10 µM: 2.04%

CS(=O)(=O)N1CC2(CCN(c3nccs3)CC2)c2ccccc21
cytotoxicity at 10 µM: 0.933%

C1CCN(Cc2nnn3c2CN(CC2CC2)CCC3)C1
cytotoxicity at 10 µM: -139%

O=C([C@H]1COC[C@H]2CN(c3ccncn3)C[C@H]21)N1CCCC1
cytotoxicity at 10 µM: -140%

Cc1cc2ccccc2n1CC(=O)NCC(=O)N1CCOCC1
cytotoxicity at 10 µM: -7.7%

O=C(Cc1ccsc1)N1CCC[C@@H]1Cn1c(=O)oc2ccccc21
cytotoxicity at 10 µM: 4.53%

O=C(c1ccc(=O)[nH]n1)N1CCNCC1c1ccccc1 (centres undefined)
cytotoxicity at 10 µM: -2.44%

CCn1nnnc1-c1cccc(NC(N)=O)c1
cytotoxicity at 10 µM: 8.92%

CSCC(=O)NC1(c2cccc(Cl)c2)CC1
cytotoxicity at 10 µM: -1.54%

CC(C)c1ncc2c(n1)CN(CC1CCCCO1)CC2 (centres undefined)
cytotoxicity at 10 µM: 8.86%

COCCn1c(C(=O)NC(C(N)=O)C(C)C)cc2ccccc21 (centres undefined)
cytotoxicity at 10 µM: 9.73%

COc1ccccc1CCNS(=O)(=O)N1CCOCC1
cytotoxicity at 10 µM: 2.52%

CNC(=O)c1sc(C(NC(=O)c2ccccc2)C2CC2)nc1C (centres undefined)
cytotoxicity at 10 µM: 2.31%

CCOC(=O)N(C)C1CCN(Cc2cnc3ccccn23)CC1
cytotoxicity at 10 µM: 18.1%

CCn1cnnc1CNC(=O)NCC(C)(CC)N1CCOCC1 (centres undefined)
cytotoxicity at 10 µM: -10.3%

Cc1c(COC(C)C)cccc1NC(=O)N1CC[C@H](O)C1
cytotoxicity at 10 µM: -11%

COCCOCCNC(=O)N1CCN(c2ccccc2C#N)CC1
cytotoxicity at 10 µM: 6.39%

O=C(OC1CCC1)c1ncccc1OCC(F)(F)F
cytotoxicity at 10 µM: -12.6%

Cc1csc(CCNC(=O)C2CCOC2)n1 (centres undefined)
cytotoxicity at 10 µM: -6.17%

CC(O)CN1CCN(C(=O)c2cccn2Cc2cccnc2)CC1 (centres undefined)
cytotoxicity at 10 µM: -9.15%

CC(=O)N(Cc1ncc(C)o1)C1CCN(CCOc2ccccc2)C1 (centres undefined)
cytotoxicity at 10 µM: 7.02%

CCn1cc(NC(=O)C2CCN(Cc3nc(C)c(C)o3)CC2)cn1
cytotoxicity at 10 µM: 5.3%

COc1cccc(S(=O)(=O)CCN2CCN(CCO)CC2)c1
cytotoxicity at 10 µM: 0.878%

CN(CC(N)=O)C(=O)c1cc(Cl)c(Cl)n1C
cytotoxicity at 10 µM: 8.56%

Cc1nn(CC(=O)N2CCN(Cc3cccnc3)CC2)c(C)c1Cl
cytotoxicity at 10 µM: 0.612%

Cc1nc(CC(=O)N2CCN(c3ccc(N(C)C)cc3)CC2)cs1
cytotoxicity at 10 µM: 0.236%

CC(Oc1ccccc1C(F)(F)F)C(=O)NCCNC(=O)C1CC1 (centres undefined)
cytotoxicity at 10 µM: 6.91%

CCn1ccnc1CN1CCN(CCCS(C)(=O)=O)CC1C (centres undefined)
cytotoxicity at 10 µM: -194%

Cc1cc(NCC(=O)N(C)CC(F)(F)F)c(C(N)=O)cc1F
cytotoxicity at 10 µM: -2.91%

CCN(C(=O)NCCc1cccc(F)c1F)C(C)CS(C)(=O)=O (centres undefined)
cytotoxicity at 10 µM: 11.9%

O=C(Nc1cccn(Cc2ccc(F)cc2)c1=O)c1csnn1
cytotoxicity at 10 µM: 1.51%

COc1cc(C(=O)N(C)C)ccc1NC(=O)c1ccsc1
cytotoxicity at 10 µM: -2.53%

Cc1cccc(I)c1C(=O)NCc1ncc[nH]1
cytotoxicity at 10 µM: 0.392%

CC(CCNC(=O)N1CCC1)N(C)C(=O)OC(C)(C)C (centres undefined)
cytotoxicity at 10 µM: -5.61%

O=C1C(Sc2nc(=O)ccn2C2CC2)CCN1c1ccccc1F (centres undefined)
cytotoxicity at 10 µM: 1.73%

CC(C)=CCN1CCN(C(=O)C2CCS(=O)(=O)C2)CC1 (centres undefined)
cytotoxicity at 10 µM: -90.5%

CN(Cc1cccc(C#N)c1)C(=O)C1CC(c2cccc(F)c2)=NO1 (centres undefined)
cytotoxicity at 10 µM: 1.85%

OC(COCc1cccs1)Cn1cc(-n2cccc2)cn1 (centres undefined)
cytotoxicity at 10 µM: 0.12%

CC(C)c1nc(C2CCCN2c2ncc(C(N)=O)cc2Cl)no1 (centres undefined)
cytotoxicity at 10 µM: 13.4%

Cc1n[nH]c(C2CN(Cc3csc(C4CCCCC4)n3)CCO2)n1 (centres undefined)
cytotoxicity at 10 µM: 23.8%

Cc1cc(NCCS(C)(=O)=O)nc2ccccc12
cytotoxicity at 10 µM: 0.748%

Cc1ncc(COc2cccc3c2NC(=O)CO3)s1
cytotoxicity at 10 µM: -3.13%

COCCNC(=O)NCc1cccc(-n2ccnc2)c1
cytotoxicity at 10 µM: 16.1%

CC(C)(C#N)c1ccccc1CN(CCO)Cc1ccsc1
cytotoxicity at 10 µM: 20%

Cc1ccc(OCC(C)NC(=O)CN(C)c2ccc(C#N)cn2)cc1 (centres undefined)
cytotoxicity at 10 µM: -6.05%

N#CC1(NC(=O)c2ccc(-c3nc(C4CC4)n[nH]3)cc2)CC1
cytotoxicity at 10 µM: -10.7%

Cc1nc(-c2ccco2)ccc1C(=O)N1CCc2nnc(N)cc2C1
cytotoxicity at 10 µM: -7.09%

O=C(c1ccc(-n2cnnc2)nc1)N1CCCC(O)(CO)CC1 (centres undefined)
cytotoxicity at 10 µM: -0.274%

CCc1nnsc1C(=O)NCCC1CCCN(C(C)C)C1 (centres undefined)
cytotoxicity at 10 µM: 4.95%

CN1CC2(CCCN(CCOCc3ccccc3)C2)OC1=O (centres undefined)
cytotoxicity at 10 µM: -10.4%

CC(C)c1nccn1CCCNC(=O)c1ccc(-c2cn[nH]c2)nc1
cytotoxicity at 10 µM: -5.84%

O=S(=O)(Cc1ccccc1CN1CC[C@H](CO)[C@H](O)C1)c1ccccc1
cytotoxicity at 10 µM: -18.2%

CCn1nc(CC(C)C)cc1C(=O)N1CCOCC(O)C1 (centres undefined)
cytotoxicity at 10 µM: -14.3%

C[C@@H]1CN(C(=O)c2cc(Cn3ccc4ccccc43)[nH]n2)C[C@H](C)O1
cytotoxicity at 10 µM: -12.2%

CSc1cccc(CN2CCn3nc(CNC(C)=O)cc3C2)c1
cytotoxicity at 10 µM: -1.03%

CCCc1cc(C(=O)NCCCn2nnc3ccccc32)no1
cytotoxicity at 10 µM: -12.5%

CCn1ccnc1CN1CCC(=O)N(CC2CC2)C(C(C)C)C1 (centres undefined)
cytotoxicity at 10 µM: -10.3%

O=C(NCCC1CN(C2CCCC2)CCO1)c1c[nH]c(=O)[nH]c1=O (centres undefined)
cytotoxicity at 10 µM: 0.0436%

Nc1nc2c(c(=O)[nH]1)CCN(C(=O)c1ccccc1N1CCCC1)C2
cytotoxicity at 10 µM: 1.79%

CC(=O)c1ccc(C(=O)N2CCC(c3cc(O)nc(C)n3)CC2)s1
cytotoxicity at 10 µM: 1.3%

Cc1ccccc1N1CCN(C(=O)CCc2nncn2C)C(C)C1 (centres undefined)
cytotoxicity at 10 µM: 3.34%

CCc1cnc(C)nc1NCCN1CCC(O)CC1
cytotoxicity at 10 µM: 1.78%

Cc1cccc(-n2c(C)cc(=O)[nH]c2=O)c1C
cytotoxicity at 10 µM: -2%

CC1CCN(C(=O)c2cccc(CN3CCOCC3)c2)CC1
cytotoxicity at 10 µM: 8.07%

c1cncc(-n2cnnc2CC2CCNCC2)c1
cytotoxicity at 10 µM: -20.1%

CCCc1cncnc1N1CCC(NCCc2nc(O)cc(O)n2)CC1
cytotoxicity at 10 µM: 5.99%

Cc1ccc(C(C)N(C)Cc2nc3c(cnn3C)c(=O)[nH]2)c(C)c1 (centres undefined)
cytotoxicity at 10 µM: -12.4%

c1ccc(OCC2CC2)c(CNC2CCc3ncnn3C2)c1 (centres undefined)
cytotoxicity at 10 µM: -6.72%

Cc1nc(C)c(C(=O)NCCNC(=O)Cc2ccccc2)s1
cytotoxicity at 10 µM: -7.89%

Cc1nn(-c2ccccc2)c(C)c1CNC1CCc2ncnn2C1 (centres undefined)
cytotoxicity at 10 µM: 2.87%

Cc1cc(C)n(CC2CN(Cc3nnsc3Cl)CCO2)n1 (centres undefined)
cytotoxicity at 10 µM: 1.46%

CC(C(=O)NCCOc1ccc2c(c1)OCO2)n1cncn1 (centres undefined)
cytotoxicity at 10 µM: -4.33%

CC(=O)Nc1nc(C(=O)N2CCCC2c2ccccc2C)cs1 (centres undefined)
cytotoxicity at 10 µM: -2.27%

COCc1cccc(NS(=O)(=O)c2cc(C(=O)O)cs2)c1
cytotoxicity at 10 µM: -4.69%

c1nc(N2CCOCC2)sc1-c1cncn1CCCN1CCCCC1
cytotoxicity at 10 µM: 0.682%

N#Cc1cccc(N2CCCC3(C2)CN(c2ncc(F)cn2)CCO3)n1 (centres undefined)
cytotoxicity at 10 µM: 22.3%

CN(Cc1cccnc1)C[C@@H]1OC[C@H]2CN(Cc3ccco3)CC[C@H]21
cytotoxicity at 10 µM: -147%

CNCc1nc(-c2ccc3c(c2)OCO3)c[nH]1
cytotoxicity at 10 µM: 3.44%

C1CN(CC2CCOCC2)Cc2c(COCC3CC3)nnn2C1
cytotoxicity at 10 µM: -130%

Cc1nc[nH]c1CN1C[C@H]2CC[C@@H](C1)N(C(=O)CCc1cccnc1)C2
cytotoxicity at 10 µM: -14.2%

CN1CCCCc2c1nc1c(c2N)CCC1
cytotoxicity at 10 µM: 8.45%
